Screening results (PubChem BioAssay)
HCT116 bCat-KO: primary screen for growth suppressors in beta-catenin knockout HCT116 cells (colon tumor, human); HCT116 beta-catenin knockout viability, CellTiter-Glo, 60 h; hits give low values; viability, % at 10 µM; 140,000 tested, 1.5% active; AID 818, 2007;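 active = viability at or under a set limit, the compound median less 4 SD, cut at about 6% in these data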
H69AR growth 86K: proliferation blockers of H69AR lung cancer cells, primary screen, cell-based, human, 86K library. H69AR lung tumor viability, ATP luminescence, 72 h; hits give low values. viability, % at 10 µM. 85,000 tested, 6% active. AID 598, 2007;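 active = viability at or below 40%; inactive = viability above 40%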;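 also: multidrug resistant small cell line overexpressing MRP-1 efflux transporter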
Pyk2 oligo antag: antagonists of Pyk2 self-association, primary screen, Q293 cells, FERM NanoBiT luminescence, HTS. 99,000 tested, 0.83% active. hits give low values. z-score (the deposit names both 25 µM and 10 µM). AID 1347419, 2020. Protein-tyrosine kinase 2-beta (Homo sapiens), Q14289;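 active = Z-score of -3 or lower, scaled per plate to the spread of control and sample wells; inactive = z-score above -3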;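 also: negative z-score means lost luminescence so less FERM oligomerization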
Target sequence (Q14289 whole entry, looked up): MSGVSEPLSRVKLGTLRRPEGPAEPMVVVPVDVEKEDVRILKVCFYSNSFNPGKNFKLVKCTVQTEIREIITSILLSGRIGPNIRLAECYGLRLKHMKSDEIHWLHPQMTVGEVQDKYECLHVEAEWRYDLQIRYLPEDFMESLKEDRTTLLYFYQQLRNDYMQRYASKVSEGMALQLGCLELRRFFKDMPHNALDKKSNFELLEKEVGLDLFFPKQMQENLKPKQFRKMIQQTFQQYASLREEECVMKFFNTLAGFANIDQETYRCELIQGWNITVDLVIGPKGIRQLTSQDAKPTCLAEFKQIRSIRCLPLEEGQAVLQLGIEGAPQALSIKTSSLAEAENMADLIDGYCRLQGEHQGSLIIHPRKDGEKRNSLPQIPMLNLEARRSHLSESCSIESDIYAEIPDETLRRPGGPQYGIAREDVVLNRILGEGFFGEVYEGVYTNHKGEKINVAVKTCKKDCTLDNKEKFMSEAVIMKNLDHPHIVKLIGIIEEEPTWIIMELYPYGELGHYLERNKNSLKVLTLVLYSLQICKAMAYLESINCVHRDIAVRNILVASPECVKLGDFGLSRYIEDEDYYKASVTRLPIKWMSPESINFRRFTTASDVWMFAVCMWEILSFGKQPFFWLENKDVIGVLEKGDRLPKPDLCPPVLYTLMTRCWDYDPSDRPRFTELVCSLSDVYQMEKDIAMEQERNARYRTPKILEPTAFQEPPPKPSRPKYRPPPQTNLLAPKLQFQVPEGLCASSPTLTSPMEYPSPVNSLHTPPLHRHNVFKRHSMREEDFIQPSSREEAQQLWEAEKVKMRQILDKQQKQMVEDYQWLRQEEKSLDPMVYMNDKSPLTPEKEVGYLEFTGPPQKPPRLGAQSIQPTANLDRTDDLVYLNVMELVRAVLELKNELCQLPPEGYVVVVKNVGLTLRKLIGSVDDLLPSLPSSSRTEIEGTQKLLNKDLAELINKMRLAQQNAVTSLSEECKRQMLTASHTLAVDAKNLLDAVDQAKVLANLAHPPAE
Lung fibro prol: antiproliferative effect on LL 47 fibroblasts – human, LL 47 cells, CellTiter-Glo luminescence, primary screen; LL 47 human lung fibroblast viability, ATP luminescence; hits give low values; 85,000 tested, 1.1% active; viability, % at 10 µM; AID 719, 2007;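 active = viability at or below 50% in the single dose screen; inactive = viability above 50%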;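 also: compound exposure lasted 72 h before the ATP readout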
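Times – overnight cell rest, 72 h compound treatment at 37 °C · Test system – human lung fibroblast line LL 47, low passage · Amount – 1,150 cells in each well · Controls – cell-only wells, no compound · Doses – 0.1% DMSO in all compound wells · Measured by – CellTiter-Glo luminescence · Buffer or medium – IMEM plus 15% FBS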
HCT116 PTEN-null: growth suppression of PTEN-null HCT116, primary screen, cell-based, CellTiter-Glo; 140,000 tested, 1.2% active; viability, % at 10 µM; HCT116 PTEN-null viability, 60 h; hits give low values;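 active = viability at or below a set limit, 4 SD under the median of all tested compounds, cut at about 3.7% in these data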;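 also: PTEN knockout HCT116 line with beta catenin targeted HCT116 as companion control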
HUVEC inhibit: inhibitors of HUVEC proliferation, primary screen, cell-based, 384-well. CellTiter-Glo luminescence, 72 h; hits give low values. viability, % at 10 µM (by protocol). 86,000 tested, 1.1% active. AID 648, 2007;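 active = viability at or below 30%; inactive = viability above 30%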
Hits are given with their value; i = inactive; nt = no result given. Only a selection was taken, and hits are over-represented in it overall.

SMILES | HCT116 bCat-KO | H69AR growth 86K | Pyk2 oligo antag | Lung fibro prol | HCT116 PTEN-null | HUVEC inhibit
CC(=O)C(N=Nc1ccccc1)(Sc1nnc(-c2ccccc2)n1-c1ccccc1)C(C)=O | i | nt | -3.06 | nt | i | nt
COc1ccnc(Nc2ccc(C)c(C)c2)c1C#N | i | nt | i | nt | i | nt
Cc1ccc(NC(=O)CSc2nnc(Cn3c(=O)sc4ccccc43)n2C)cc1 | i | i | nt | i | i | i
Nc1nc(Nc2ccccc2)nc2ccccc12 | i | i | i | i | i | i
Cc1ccc(NC(=O)NC2CCN(S(=O)(=O)c3ccc(F)cc3)CC2)cc1 | i | i | i | i | i | i
COc1ccc(C(=O)N2CCC(=O)N(C(CO)Cc3ccccc3)CC2)cc1 (stereo unspecified) | i | nt | nt | nt | i | nt
CCOC(=O)c1[nH]c2ccc(F)cc2c1NC(=O)CN1CCN(C/C=C/c2ccccc2)CC1 | i | 3.6 | i | 14.2 | i | 2.6
Cc1ccc2cc3c(NC(=O)c4ccco4)nn(C)c3nc2c1 | i | 35 | i | i | i | i
Cc1cccc(C2(c3cccc(C)c3)CC2C(=O)Nc2ccc([N+](=O)[O-])cc2O)c1 (stereo unspecified) | 5.9 | nt | nt | nt | i | nt
CCN(CC)c1ccc(N2C(=O)/C(=C/c3cccnc3)SC2=S)cc1 | i | nt | i | nt | i | nt
Cc1cc(NC(=O)CSc2nc3cc4c(cc3c(=O)n2CCc2ccccc2)OCO4)no1 | i | 10 | i | i | i | 16
C=CCNc1ncnc2c1ncn2C1OC(CO)C(O)C1O (stereo unspecified) | i | 30.9 | i | 40.1 | i | i
Cc1cc(NC(=O)CSc2nc3c(c(=O)n2CCc2ccccc2)SC(C)C3)no1 (stereo unspecified) | i | i | nt | i | i | i
CN1C(=O)C2(C(C#N)=C(N)Oc3n[nH]c(-c4ccc(Cl)cc4)c32)c2ccccc21 (stereo unspecified) | i | i | -3.05 | i | i | i
Brc1ccc2[nH]c3c(N4CCc5ccccc5C4)ncnc3c2c1 | i | 6.3 | nt | i | i | i
O=C(Nc1ccccn1)C(F)(F)C(F)(F)C(F)(F)C(F)(F)C(=O)Nc1ccccn1 | i | nt | nt | nt | i | nt
Oc1ccccc1-c1nc(NCC2CCCO2)c2ccccc2n1 (stereo unspecified) | i | 36 | i | i | i | i
Cc1ccccc1NC(=O)C1CCN(c2cc(-c3ccccc3)nc3ncnn23)CC1 | i | 37.3 | i | i | i | i
Nc1c(S(=O)(=O)c2cccs2)c2nc3ccccc3nc2n1/N=C/c1cccc(O)c1 | 2.7 | 4.0 | -3.25 | i | 2.2 | 4.9
Nc1c(C(=O)NCc2ccco2)c2nc3ccccc3nc2n1CCc1ccccc1 | i | nt | nt | nt | i | nt
Cc1cc(NC(=O)CSc2nc3sc(C)c(C)c3c(=O)n2C2CCCC2)no1 | i | 15 | i | 15 | i | i
FC(F)Oc1ccc(NC(=S)NCC2COc3ccccc3O2)cc1 (stereo unspecified) | i | nt | nt | nt | i | nt
Cc1cccc(-n2c(CNC(=O)c3ccc(S(=O)(=O)N(C)C)cc3)nnc2SCC(=O)Nc2ccc(F)cc2)c1 | i | nt | i | nt | i | nt
CCn1c(/N=C/c2ccccc2NS(=O)(=O)c2ccc(C)cc2)nc2ccccc21 | i | nt | i | nt | i | nt
CCN(CC)S(=O)(=O)c1cccc(C(=O)Nc2cccc(C)c2)c1 | i | 24.9 | i | i | i | i
SMILES | HCT116 bCat-KO | H69AR growth 86K | Pyk2 oligo antag | Lung fibro prol | HCT116 PTEN-null | HUVEC inhibit
CN1CCN(C(N)=NC(=O)c2ccccc2)CC1 | i | nt | nt | nt | i | nt
CC(=O)c1cccc(NC(=O)C23CC4CC(C2)CC(n2cncn2)(C4)C3)c1 | i | nt | nt | nt | i | nt
CCOC(=O)c1nnn(-c2nonc2N)c1CN(CC)c1ccccc1 | i | i | i | i | i | i
CCOC(=O)c1c(NC(=O)CSc2nnnn2-c2ccc(OC)cc2)sc(C)c1C | i | 30.1 | i | i | i | i
CC(NC(=O)C1CCN(S(=O)(=O)c2cnc[nH]2)CC1)c1ccccc1 (stereo unspecified) | i | nt | nt | nt | i | nt
CC(=O)Nc1nn(C)c2nc3cc(C)ccc3cc12 | i | i | i | i | i | i
CC(C)(C)C(=O)/C(C#N)=c1\s/c(=C\c2ccncc2)c(=O)n1CCCN1CCOCC1 | nt | i | nt | nt | nt | 1.8
CC(C)c1ccc(NC(=O)Cn2cccc2C2=NC(c3ccccc3)CO2)cc1 (stereo unspecified) | i | nt | i | nt | i | nt
O=C(NC(c1ccccc1)c1c(O)ccc2ccccc12)c1ccccc1Cl (stereo unspecified) | i | nt | -3.33 | nt | i | nt
COc1ccc(NC(=O)Cn2nnc(-c3ccccc3F)n2)cc1Cl | i | i | i | i | i | i
O=S(=O)(c1ccc(Cl)cc1)N1CCC(N2CCOCC2)CC1 | i | i | i | i | i | i
CCOC(=O)CNC(=O)CSc1nc2ncc(Br)cc2[nH]1 | i | nt | i | i | i | i
CCCCCC(=O)NC(=S)Nc1ccc(Cl)cn1 | i | nt | nt | nt | i | nt
CCOc1cc(CNCCO)cc(Br)c1OCc1ccc(Cl)cc1Cl | 1.4 | nt | i | nt | 1.5 | nt
CC(C)OC(=O)c1cccc(NC(=O)c2ccccc2)c1 | i | 30 | i | i | i | i
Cc1cc(N2C(=O)C3CC=CC(C)C3C2=O)no1 (stereo unspecified) | i | i | i | i | i | i
C=CCn1c(-c2cccc(OC)c2)nc2nc3ccccc3nc21 | i | 34.1 | i | i | i | i
COc1cccc(OCc2nc3ncc(Br)cc3[nH]2)c1 | i | 24.9 | i | 47.3 | i | i
CN(C)CCOc1nc(-c2ccccc2)nc2c1oc1ccccc12 | 2.0 | 2.3 | i | 30.3 | 3.0 | 4.4
O=C(NCCCn1ccnc1)c1nn2c(C(F)(F)F)cc(-c3ccc(Br)cc3)nc2c1Cl | i | nt | nt | nt | i | nt
O=C(COC(=O)Cc1ccsc1)Nc1ccc(Cl)c(S(=O)(=O)N2CCOCC2)c1 | i | nt | i | nt | i | nt
Clc1cccc(-c2ccc(/C=N/n3cnnc3)o2)c1Cl | i | i | i | i | i | 9.8
CS(=O)(=O)N1CCc2cc(-c3csc(NC(=O)Cc4ccccc4)n3)ccc21 | i | i | i | i | i | i
CCC(C)NCC(=O)Nc1ccc(-c2nc3cc(NC(=O)CNC(C)CC)ccc3o2)cc1 (stereo unspecified) | 0.6 | i | i | 2.9 | 0.8 | 25
CCCCCc1nc2ccccc2c(=O)n1NC(=O)c1c(O)c2cccc3c2n(c1=O)CCC3 | nt | 27.3 | nt | i | nt | i
Cc1ccnc(NS(=O)(=O)c2ccc(NS(=O)(=O)c3ccccc3)cc2)n1 | i | i | i | i | i | i
CCCCC(CC)Cn1c2nc3ccccc3nc2c2c(=N)oc(C)nc21 (stereo unspecified) | 4.5 | i | nt | i | 2.5 | 2.5
COc1ccc(OC)c(S(=O)(=O)N(C)CC(=O)N2CCN(c3cccc(Cl)c3)CC2)c1 | i | i | i | i | i | i
